Assay results published in ChEMBL document CHEMBL1137722, “Synthesis and pharmacological evaluation of a novel series of 5-(substituted)aryl-3-(3-coumarinyl)-1-phenyl-2-pyrazolines as novel anti-inflammatory and analgesic agents” (Eur J Med Chem, 2009).

Key:
Rattus norvegicus [1] = test: Antipyretic activity in yeast-induced pyrexia albino rat model assessed as mean rectal temperature at 200 mg/kg, po administered 30 mins after 18 hrs of yeast challenge measured after 2 hrs postdosing (Rvb=39.2 degC); type: functional
Rattus norvegicus [2] = test: Antipyretic activity in yeast-induced pyrexia albino rat model assessed as temperature index measured by sum of mean rectal temperature changes from 0 to 5 hrs at 200 mg/kg, po administered 30 mins after 18 hrs of yeast challenge (Rvb=39.4 degreeC); type: functional
[3] = Acute toxicity in po dosed albino mouse assessed as maximum tolerated dose; type: organism-based; conditions: in vivo
How it was run: (§1)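 Albino mice of either sex (20–25 g), 12 groups of six, fasted 24 h with water available. Given oral doses rising through 10, 20, 100, 200, 1000 and 2000 mg/kg. Watched continuously for 3 h for behavioural, neurological and autonomic signs, then every 30 min for the next 3 h, then up to 24 h or until death. Guideline: OECD.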

Rattus norvegicus [4] = test: Antipyretic activity in yeast-induced pyrexia albino rat model assessed as mean rectal temperature at 200 mg/kg, po administered 30 mins after 18 hrs of yeast challenge measured after 1 hr postdosing (Rvb=39.4 degC); type: functional
Rattus norvegicus [5] = test: Antipyretic activity in yeast-induced pyrexia albino rat model assessed as mean rectal temperature at 200 mg/kg, po administered 30 mins after 18 hrs of yeast challenge measured after 5 hrs postdosing (Rvb=38.2 degC); type: functional
Rattus norvegicus [6] = test: Gastrointestinal toxicity in starved albino rat stress model assessed as ulcer index at 200 mg/kg, po after 7 hrs; type: organism-based; design: dose 200 mg/kg, route oral; conditions: in vivo
How it was run: (§2)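 Albino rats of either sex, 170–250 g, six per group, starved 48 h with water ad libitum. Dosed orally as a suspension in 0.5% sodium CMC, test compounds at 200 mg/kg b.w. Killed 7 h later. Stomach opened along the greater curvature and everted. Ulcer index from lesion counts in five size classes, ranging from pinpoint to >4 mm diameter.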

Rattus norvegicus [7] = test: Antipyretic activity in yeast-induced pyrexia albino rat model assessed as mean rectal temperature at 200 mg/kg, po administered 30 mins after 18 hrs of yeast challenge measured after 3 hrs postdosing (Rvb=38.9 degC); type: functional
Rattus norvegicus [8] = test: Antiinflammatory activity in albino rat chronic arthritis model assessed as inhibition of Freund's adjuvant-induced paw edema at 200 mg/kg, po administered on day 16 to 19 post Freund's adjuvant challenge measured on day 19 relative to control; type: functional
How it was run: (§3)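 Male albino rats (150–230 g) received 0.1 ml heat-killed M. tuberculosis (Freund's complete adjuvant) into the left hind footpad on day 1. Rats with developed arthritis on day 15 were split into groups of six. Dosing was oral, days 16–19, with 1 ml 0.5% sodium CMC as control. Paw volume, body weight and secondary lesions were recorded daily. % inhibition was calculated from day 15, n=6.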

Mus musculus [9] = test: Acute toxicity in albino mouse assessed as mortality up to 2000 mg/kg, po after 24 hrs; type: organism-based; design: dose 2000 mg/kg, route oral; conditions: in vivo; how it was run: as §1
Rattus norvegicus [10] = test: Antiinflammatory activity in albino rat acute inflammatory model assessed as inhibition of carrageenan-induced paw edema at 200 mg/kg, po dosed 1 hr before carrageenan challenge measured after 4 hrs relative to control; type: functional
How it was run: (§4)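 Male albino rats (170–220 g), fasted at least 12 h with water available, groups of six. Oral dosing with 0.5% sodium CMC vehicle control. One hour later, 0.05 ml of 1% carrageenan was injected subplantar into the left hind paw. Paw volume was measured by digital plethysmometer at 0, 2 and 4 h. % inhibition = [1 − treated/control edema volume] × 100, n=6.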

Rattus norvegicus [11] = test: Antiinflammatory activity in albino rat acute inflammatory model assessed as inhibition of carrageenan-induced paw edema at 200 mg/kg, po dosed 1 hr before carrageenan challenge measured after 2 hrs relative to control; type: functional; how it was run: as §4
Mus musculus [12] = test: Analgesic activity in albino mouse assessed as protection against glacial acetic acid-induced writhing response at 200 mg/kg, po pretreated 0.5 hrs before glacial acetic acid challenge measured for 15 mins; type: functional
How it was run: (§5)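 Albino mice of either sex (20–25 g). Mice were pre-screened the day before for writhing, and only responders were used. Compound was given orally as a suspension in 0.5% sodium CMC 30 min before glacial acetic acid challenge. Stretching episodes were counted for 15 min. Results are the group mean, n=6, with % protection against control.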

Rattus norvegicus [13] = test: Antipyretic activity in yeast-induced pyrexia albino rat model assessed as mean rectal temperature at 200 mg/kg, po administered 30 mins after 18 hrs of yeast challenge measured after 4 hrs postdosing (Rvb=38.7 degC); type: functional
Mus musculus [14] = test: Acute toxicity in albino mouse assessed as behavioral response up to 2000 mg/kg, po after 24 hrs; type: organism-based; design: dose 2000 mg/kg, route oral; conditions: in vivo; how it was run: as §1
Rattus norvegicus [15] = test: Antipyretic activity in yeast-induced pyrexia albino rat model assessed as temperature index measured by sum of mean rectal temperature changes from 0 to 5 hrs at 200 mg/kg, po administered 30 mins after 18 hrs of yeast challenge (Rvb=39.6 degC); type: functional
Rattus norvegicus [16] = test: Antipyretic activity in yeast-induced pyrexia albino rat model assessed as temperature index measured by sum of mean rectal temperature changes from 0 to 5 hrs at 200 mg/kg, po administered 30 mins after 18 hrs of yeast challenge (Rvb=39.3 degC); type: functional
Rattus norvegicus [17] = test: Antipyretic activity in yeast-induced pyrexia albino rat model assessed as temperature index measured by sum of mean rectal temperature changes from 0 to 5 hrs at 200 mg/kg, po administered 30 mins after 18 hrs of yeast challenge (Rvb=39.2 degC); type: functional
Rattus norvegicus [18] = test: Antipyretic activity in yeast-induced pyrexia albino rat model assessed as mean rectal temperature at 135 mg/kg, po administered 30 mins after 18 hrs of yeast challenge measured after 4 hrs postdosing (Rvb=38.7 degC); type: functional
Rattus norvegicus [19] = test: Antipyretic activity in yeast-induced pyrexia albino rat model assessed as mean rectal temperature at 135 mg/kg, po administered 30 mins after 18 hrs of yeast challenge measured after 3 hrs postdosing (Rvb=38.9 degC); type: functional
Rattus norvegicus [20] = test: Antipyretic activity in yeast-induced pyrexia albino rat model assessed as temperature index measured by sum of mean rectal temperature changes from 0 to 5 hrs at 135 mg/kg, po administered 30 mins after 18 hrs of yeast challenge (Rvb=39.0 degC); type: functional
Rattus norvegicus [21] = test: Antipyretic activity in yeast-induced pyrexia albino rat model assessed as mean rectal temperature at 135 mg/kg, po administered 30 mins after 18 hrs of yeast challenge measured after 5 hrs postdosing (Rvb=38.2 degC); type: functional
Rattus norvegicus [22] = test: Antipyretic activity in yeast-induced pyrexia albino rat model assessed as mean rectal temperature at 135 mg/kg, po administered 30 mins after 18 hrs of yeast challenge measured after 2 hrs postdosing (Rvb=39.2 degC); type: functional
Rattus norvegicus [23] = test: Antipyretic activity in yeast-induced pyrexia albino rat model assessed as mean rectal temperature at 135 mg/kg, po administered 30 mins after 18 hrs of yeast challenge measured after 1 hr postdosing (Rvb=39.4 degreeC); type: functional
Rattus norvegicus [24] = test: Gastrointestinal toxicity in starved po dosed albino rat stress model assessed as ulcer index after 7 hrs; type: organism-based; conditions: in vivo; how it was run: as §2
Mus musculus [25] = test: Analgesic activity in albino mouse assessed as protection against glacial acetic acid-induced writhing response at 30 mg/kg, po pretreated 0.5 hrs before glacial acetic acid challenge measured for 15 mins; type: functional; how it was run: as §5
Rattus norvegicus [26] = test: Antiinflammatory activity in albino rat acute inflammatory model assessed as inhibition of carrageenan-induced paw edema at 13.5 mg/kg, po dosed 1 hr before carrageenan challenge measured after 4 hrs relative to control; type: functional; how it was run: as §4
Rattus norvegicus [27] = test: Antiinflammatory activity in albino rat chronic arthritis model assessed as inhibition of Freund's adjuvant-induced paw edema at 13.5 mg/kg, po administered on day 16 to 19 post Freund's adjuvant challenge measured on day 19 relative to control; type: functional; how it was run: as §3
Rattus norvegicus [28] = test: Antiinflammatory activity in albino rat acute inflammatory model assessed as inhibition of carrageenan-induced paw edema at 13.5 mg/kg, po dosed 1 hr before carrageenan challenge measured after 2 hrs relative to control; type: functional; how it was run: as §4

SMILES | MTD [3] [mg/kg] | Activity (Mus musculus [9]) | inhibition in vivo at 200 mg/kg (Rattus norvegicus [10]) [%] | inhibition in vivo at 200 mg/kg (Rattus norvegicus [11]) [%] | Activity (Mus musculus [14]) | other results
O=c1oc2ccccc2cc1C1=NN(c2ccccc2)[C@@H](c2ccc(F)cc2)C1 | 2000 | Non-toxic | 66.7 | 44.9 |  | Activity (Rattus norvegicus [1]): 38.3 °C; Activity (Rattus norvegicus [2]): -6.6 °C; Activity (Rattus norvegicus [4]): 39.2 °C; Activity (Rattus norvegicus [5]): 37.1 °C; UI (Rattus norvegicus [6]): 1.66; Activity (Rattus norvegicus [7]): 37.9 °C; inhibition in vivo at 200 mg/kg (Rattus norvegicus [8]): 40.5%; Activity (Mus musculus [12]): 55%; Activity (Rattus norvegicus [13]): 37.7 °C
O=c1oc2ccccc2cc1C1=NN(c2ccccc2)[C@@H](c2ccc(O)cc2)C1 | 2000 | Non-toxic | 34.6 | 28.8 |  | 
Cc1ccc([C@H]2CC(c3cc4ccccc4oc3=O)=NN2c2ccccc2)cc1 |  | Non-toxic | 38 | 30.1 | Toxic | 
COc1cccc([C@H]2CC(c3cc4ccccc4oc3=O)=NN2c2ccccc2)c1 | 2000 | Non-toxic | 61.5 | 38.3 |  | Activity (Rattus norvegicus [1]): 38.8 °C; Activity (Rattus norvegicus [4]): 39.4 °C; Activity (Rattus norvegicus [5]): 37.9 °C; UI (Rattus norvegicus [6]): 2.12; Activity (Rattus norvegicus [7]): 38.6 °C; inhibition in vivo at 200 mg/kg (Rattus norvegicus [8]): 20.9%; Activity (Mus musculus [12]): 35%; Activity (Rattus norvegicus [13]): 38.2 °C; Activity (Rattus norvegicus [15]): -5.1 °C
CN(C)c1ccc([C@H]2CC(c3cc4ccccc4oc3=O)=NN2c2ccccc2)cc1 |  | Non-toxic | 40.1 | 28.4 | Toxic | 
O=c1oc2ccccc2cc1C1=NN(c2ccccc2)[C@@H](c2ccccc2)C1 | 2000 | Non-toxic | 32.7 | 27.2 |  | 
O=c1oc2ccccc2cc1C1=NN(c2ccccc2)[C@@H](/C=C/c2ccccc2)C1 |  | Non-toxic | 42.5 | 26.7 | Toxic | 
O=c1oc2ccccc2cc1C1=NN(c2ccccc2)[C@@H](c2ccc(Cl)cc2)C1 | 2000 | Non-toxic | 64.7 | 39.2 |  | Activity (Rattus norvegicus [1]): 38.9 °C; Activity (Rattus norvegicus [4]): 39.1 °C; Activity (Rattus norvegicus [5]): 38 °C; Activity (Rattus norvegicus [16]): -3.9 °C; UI (Rattus norvegicus [6]): 2.33; Activity (Rattus norvegicus [7]): 38.5 °C; inhibition in vivo at 200 mg/kg (Rattus norvegicus [8]): 39.1%; Activity (Mus musculus [12]): 41%; Activity (Rattus norvegicus [13]): 38.1 °C
COc1ccc([C@H]2CC(c3cc4ccccc4oc3=O)=NN2c2ccccc2)cc1 |  | Non-toxic | 36.2 | 24.8 | Toxic | 
O=c1oc2ccccc2cc1C1=NN(c2ccccc2)[C@@H](c2cccc([N+](=O)[O-])c2)C1 |  | Non-toxic | 31.2 | 26.1 | Toxic | 
O=c1oc2ccccc2cc1C1=NN(c2ccccc2)[C@@H](c2ccccc2[N+](=O)[O-])C1 |  | Non-toxic | 26.6 | 24.7 | Toxic | 
O=c1oc2ccccc2cc1C1=NN(c2ccccc2)[C@@H](c2ccc(Cl)cc2Cl)C1 | 2000 | Non-toxic | 67.5 | 56.7 |  | Activity (Rattus norvegicus [1]): 38.6 °C; Activity (Rattus norvegicus [4]): 38.9 °C; Activity (Rattus norvegicus [5]): 37.2 °C; UI (Rattus norvegicus [6]): 2.67; Activity (Rattus norvegicus [7]): 38.1 °C; inhibition in vivo at 200 mg/kg (Rattus norvegicus [8]): 45.4%; Activity (Rattus norvegicus [17]): -5.4 °C; Activity (Mus musculus [12]): 59%; Activity (Rattus norvegicus [13]): 37.8 °C
CC(=O)Nc1ccc(O)cc1 [ACETAMINOPHEN] |  |  |  |  |  | Activity (Rattus norvegicus [18]): 37.3 °C; Activity (Rattus norvegicus [19]): 37.6 °C; Activity (Rattus norvegicus [20]): -6.7 °C; Activity (Rattus norvegicus [21]): 37 °C; Activity (Rattus norvegicus [22]): 38 °C; Activity (Rattus norvegicus [23]): 38.4 °C
CC(=O)Oc1ccccc1C(=O)O [ASPIRIN] |  |  |  |  |  | UI (Rattus norvegicus [24]): 4.33; Activity (Mus musculus [25]): 67%
O=C(O)Cc1ccccc1Nc1c(Cl)cccc1Cl [DICLOFENAC] |  |  |  |  |  | inhibition in vivo at 13.5 mg/kg (Rattus norvegicus [26]): 78.7%; inhibition in vivo at 13.5 mg/kg (Rattus norvegicus [27]): 53%; inhibition in vivo at 13.5 mg/kg (Rattus norvegicus [28]): 63.7%
